In ChEMBL document CHEMBL5653631, “A Potent and Selective ULK1 Inhibitor Suppresses Autophagy and Sensitizes Cancer Cells to Nutrient Stress” (iScience, 2018):

Columns and labels:
[1] = target: Transcription initiation factor TFIID subunit 1-like (Homo sapiens) (UniProt Q8IZX4); experiment: Inhibition of human recombinant TAF1L at 40 nM in presence of ATP by radiometric assay relative to control
[2] = target: T1, Tribbles homolog 2 (Homo sapiens) (UniProt Q92519); experiment: Inhibition of human recombinant Trb2 at 40 nM in presence of ATP by radiometric assay relative to control
T1 sequence (whole entry): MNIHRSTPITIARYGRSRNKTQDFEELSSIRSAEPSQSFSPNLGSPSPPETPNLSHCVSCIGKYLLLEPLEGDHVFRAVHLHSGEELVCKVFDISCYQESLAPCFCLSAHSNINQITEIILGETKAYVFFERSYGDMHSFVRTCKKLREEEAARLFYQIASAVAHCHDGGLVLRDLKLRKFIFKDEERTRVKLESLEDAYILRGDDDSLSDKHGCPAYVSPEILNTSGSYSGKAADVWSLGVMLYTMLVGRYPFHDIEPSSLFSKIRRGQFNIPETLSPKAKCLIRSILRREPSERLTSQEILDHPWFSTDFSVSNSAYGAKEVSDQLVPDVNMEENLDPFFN

[3] = target: T2, Aurora kinase C (Homo sapiens) (UniProt Q9UQB9); experiment: Inhibition of human recombinant AurC at 40 nM related to control ULK1
T2 sequence (whole entry): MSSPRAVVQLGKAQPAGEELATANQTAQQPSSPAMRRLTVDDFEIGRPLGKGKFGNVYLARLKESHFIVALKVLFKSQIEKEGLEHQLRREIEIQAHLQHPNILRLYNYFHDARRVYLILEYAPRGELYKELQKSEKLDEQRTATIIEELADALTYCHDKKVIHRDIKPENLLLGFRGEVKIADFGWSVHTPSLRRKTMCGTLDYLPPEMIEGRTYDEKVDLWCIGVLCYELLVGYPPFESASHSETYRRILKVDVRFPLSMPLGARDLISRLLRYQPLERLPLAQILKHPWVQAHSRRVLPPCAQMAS
Procedure, shortened: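 Radiometric activity assays in a panel of 327 human recombinant kinases, each run in duplicate at one inhibitor concentration. Activity remaining is expressed as percent of vehicle control, and percent inhibition is calculated as 100% minus percent activity remaining.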

[4] = target: Serine/threonine-protein kinase ULK1 (Homo sapiens, UniProt O75385); experiment: Inhibition of human ULK1
Chain of Serine/threonine-protein kinase ULK1 (O75385 whole entry): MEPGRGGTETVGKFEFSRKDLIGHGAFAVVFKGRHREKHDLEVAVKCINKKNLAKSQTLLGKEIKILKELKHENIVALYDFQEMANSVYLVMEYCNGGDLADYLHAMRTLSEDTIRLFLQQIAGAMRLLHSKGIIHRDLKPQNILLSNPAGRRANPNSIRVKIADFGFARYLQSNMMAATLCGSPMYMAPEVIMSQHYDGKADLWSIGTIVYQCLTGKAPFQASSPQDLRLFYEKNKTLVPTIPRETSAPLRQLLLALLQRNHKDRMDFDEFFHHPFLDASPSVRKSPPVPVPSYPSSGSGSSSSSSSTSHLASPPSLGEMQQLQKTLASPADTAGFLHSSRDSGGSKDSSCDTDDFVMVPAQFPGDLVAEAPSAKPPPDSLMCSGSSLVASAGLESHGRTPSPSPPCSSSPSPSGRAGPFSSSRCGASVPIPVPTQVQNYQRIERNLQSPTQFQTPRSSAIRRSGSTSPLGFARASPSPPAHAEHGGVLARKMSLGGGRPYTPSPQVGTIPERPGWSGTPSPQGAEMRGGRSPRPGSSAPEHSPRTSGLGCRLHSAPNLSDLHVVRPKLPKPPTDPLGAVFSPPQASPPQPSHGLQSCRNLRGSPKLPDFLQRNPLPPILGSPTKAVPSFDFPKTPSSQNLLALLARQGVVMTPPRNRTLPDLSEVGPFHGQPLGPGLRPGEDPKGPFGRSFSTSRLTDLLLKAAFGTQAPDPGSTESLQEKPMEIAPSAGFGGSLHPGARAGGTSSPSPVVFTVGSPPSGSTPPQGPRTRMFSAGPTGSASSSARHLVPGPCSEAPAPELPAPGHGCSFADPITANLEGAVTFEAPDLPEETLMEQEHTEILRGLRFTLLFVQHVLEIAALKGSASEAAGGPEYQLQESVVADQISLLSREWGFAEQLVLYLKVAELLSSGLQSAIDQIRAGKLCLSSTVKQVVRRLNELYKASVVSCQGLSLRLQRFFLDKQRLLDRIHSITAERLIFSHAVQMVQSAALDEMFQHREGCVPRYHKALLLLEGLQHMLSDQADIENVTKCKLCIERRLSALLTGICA

[5] = target: T3, Interleukin-1 receptor-associated kinase 4 (Homo sapiens) (UniProt Q9NWZ3); experiment: Inhibition of human recombinant IRAK4 at 15 nM in presence of ATP by radiometric assay relative to control
T3 sequence (whole entry): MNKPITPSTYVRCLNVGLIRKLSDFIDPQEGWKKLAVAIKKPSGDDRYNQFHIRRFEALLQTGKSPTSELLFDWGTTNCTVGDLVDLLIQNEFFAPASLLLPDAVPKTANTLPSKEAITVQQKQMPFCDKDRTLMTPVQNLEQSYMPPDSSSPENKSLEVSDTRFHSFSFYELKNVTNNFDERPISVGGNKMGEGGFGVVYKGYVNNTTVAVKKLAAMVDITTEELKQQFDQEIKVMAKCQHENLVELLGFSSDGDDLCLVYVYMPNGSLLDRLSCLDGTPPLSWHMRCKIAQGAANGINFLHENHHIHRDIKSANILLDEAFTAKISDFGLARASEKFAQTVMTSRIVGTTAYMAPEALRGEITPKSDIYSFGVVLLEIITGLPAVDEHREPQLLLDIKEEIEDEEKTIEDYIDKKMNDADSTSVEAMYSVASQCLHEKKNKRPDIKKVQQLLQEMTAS

[6] = target: T4, Activin receptor type-1 (Homo sapiens) (UniProt Q04771); experiment: Inhibition of human recombinant ALK2 at 500 nM in presence of ATP by radiometric assay relative to control
T4 sequence (whole entry): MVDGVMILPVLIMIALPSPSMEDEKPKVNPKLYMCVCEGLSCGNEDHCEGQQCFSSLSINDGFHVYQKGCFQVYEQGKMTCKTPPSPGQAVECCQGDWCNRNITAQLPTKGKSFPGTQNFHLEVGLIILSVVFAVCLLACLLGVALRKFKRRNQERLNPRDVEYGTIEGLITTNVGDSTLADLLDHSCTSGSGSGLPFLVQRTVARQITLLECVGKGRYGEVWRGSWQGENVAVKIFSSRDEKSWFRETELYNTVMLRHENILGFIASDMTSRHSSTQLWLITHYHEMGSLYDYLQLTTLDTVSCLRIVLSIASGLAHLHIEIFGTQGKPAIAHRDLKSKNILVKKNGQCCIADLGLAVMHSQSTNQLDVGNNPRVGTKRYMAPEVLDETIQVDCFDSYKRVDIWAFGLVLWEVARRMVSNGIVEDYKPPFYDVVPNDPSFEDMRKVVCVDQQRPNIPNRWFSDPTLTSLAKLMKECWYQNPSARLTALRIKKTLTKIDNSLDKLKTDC
Procedure, shortened: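 Panel of 327 recombinant human kinases, each assayed in vitro by radiometric activity assay in duplicate at a single inhibitor concentration per compound, chosen with reference to its ULK1 inhibition. Activity remaining was expressed as percent of vehicle control, and percent inhibition was calculated as 100 minus percent activity remaining.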

[7] = target: T5, Mitogen-activated protein kinase kinase kinase 7 (Homo sapiens) (UniProt O43318); experiment: Inhibition of human recombinant TAK1 at 500 nM related to control ULK1
T5 sequence (whole entry): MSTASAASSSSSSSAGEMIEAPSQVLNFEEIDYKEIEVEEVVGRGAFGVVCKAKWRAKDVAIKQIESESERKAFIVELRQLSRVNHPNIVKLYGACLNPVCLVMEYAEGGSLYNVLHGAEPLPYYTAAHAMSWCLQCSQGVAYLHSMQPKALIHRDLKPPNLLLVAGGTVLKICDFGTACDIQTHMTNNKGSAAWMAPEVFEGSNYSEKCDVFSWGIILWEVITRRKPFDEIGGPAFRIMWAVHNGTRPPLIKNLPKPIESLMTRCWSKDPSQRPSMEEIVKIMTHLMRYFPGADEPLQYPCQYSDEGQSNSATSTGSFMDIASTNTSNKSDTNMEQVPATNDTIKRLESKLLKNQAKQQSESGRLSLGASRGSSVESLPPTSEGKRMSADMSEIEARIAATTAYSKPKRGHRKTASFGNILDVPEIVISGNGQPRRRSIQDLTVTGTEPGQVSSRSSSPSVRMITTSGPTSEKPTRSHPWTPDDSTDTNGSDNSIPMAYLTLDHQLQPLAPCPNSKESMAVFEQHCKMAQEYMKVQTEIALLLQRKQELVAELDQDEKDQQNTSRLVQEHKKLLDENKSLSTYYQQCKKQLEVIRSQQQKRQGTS

Chain of Transcription initiation factor TFIID subunit 1-like (Homo sapiens) (Q8IZX4 whole entry): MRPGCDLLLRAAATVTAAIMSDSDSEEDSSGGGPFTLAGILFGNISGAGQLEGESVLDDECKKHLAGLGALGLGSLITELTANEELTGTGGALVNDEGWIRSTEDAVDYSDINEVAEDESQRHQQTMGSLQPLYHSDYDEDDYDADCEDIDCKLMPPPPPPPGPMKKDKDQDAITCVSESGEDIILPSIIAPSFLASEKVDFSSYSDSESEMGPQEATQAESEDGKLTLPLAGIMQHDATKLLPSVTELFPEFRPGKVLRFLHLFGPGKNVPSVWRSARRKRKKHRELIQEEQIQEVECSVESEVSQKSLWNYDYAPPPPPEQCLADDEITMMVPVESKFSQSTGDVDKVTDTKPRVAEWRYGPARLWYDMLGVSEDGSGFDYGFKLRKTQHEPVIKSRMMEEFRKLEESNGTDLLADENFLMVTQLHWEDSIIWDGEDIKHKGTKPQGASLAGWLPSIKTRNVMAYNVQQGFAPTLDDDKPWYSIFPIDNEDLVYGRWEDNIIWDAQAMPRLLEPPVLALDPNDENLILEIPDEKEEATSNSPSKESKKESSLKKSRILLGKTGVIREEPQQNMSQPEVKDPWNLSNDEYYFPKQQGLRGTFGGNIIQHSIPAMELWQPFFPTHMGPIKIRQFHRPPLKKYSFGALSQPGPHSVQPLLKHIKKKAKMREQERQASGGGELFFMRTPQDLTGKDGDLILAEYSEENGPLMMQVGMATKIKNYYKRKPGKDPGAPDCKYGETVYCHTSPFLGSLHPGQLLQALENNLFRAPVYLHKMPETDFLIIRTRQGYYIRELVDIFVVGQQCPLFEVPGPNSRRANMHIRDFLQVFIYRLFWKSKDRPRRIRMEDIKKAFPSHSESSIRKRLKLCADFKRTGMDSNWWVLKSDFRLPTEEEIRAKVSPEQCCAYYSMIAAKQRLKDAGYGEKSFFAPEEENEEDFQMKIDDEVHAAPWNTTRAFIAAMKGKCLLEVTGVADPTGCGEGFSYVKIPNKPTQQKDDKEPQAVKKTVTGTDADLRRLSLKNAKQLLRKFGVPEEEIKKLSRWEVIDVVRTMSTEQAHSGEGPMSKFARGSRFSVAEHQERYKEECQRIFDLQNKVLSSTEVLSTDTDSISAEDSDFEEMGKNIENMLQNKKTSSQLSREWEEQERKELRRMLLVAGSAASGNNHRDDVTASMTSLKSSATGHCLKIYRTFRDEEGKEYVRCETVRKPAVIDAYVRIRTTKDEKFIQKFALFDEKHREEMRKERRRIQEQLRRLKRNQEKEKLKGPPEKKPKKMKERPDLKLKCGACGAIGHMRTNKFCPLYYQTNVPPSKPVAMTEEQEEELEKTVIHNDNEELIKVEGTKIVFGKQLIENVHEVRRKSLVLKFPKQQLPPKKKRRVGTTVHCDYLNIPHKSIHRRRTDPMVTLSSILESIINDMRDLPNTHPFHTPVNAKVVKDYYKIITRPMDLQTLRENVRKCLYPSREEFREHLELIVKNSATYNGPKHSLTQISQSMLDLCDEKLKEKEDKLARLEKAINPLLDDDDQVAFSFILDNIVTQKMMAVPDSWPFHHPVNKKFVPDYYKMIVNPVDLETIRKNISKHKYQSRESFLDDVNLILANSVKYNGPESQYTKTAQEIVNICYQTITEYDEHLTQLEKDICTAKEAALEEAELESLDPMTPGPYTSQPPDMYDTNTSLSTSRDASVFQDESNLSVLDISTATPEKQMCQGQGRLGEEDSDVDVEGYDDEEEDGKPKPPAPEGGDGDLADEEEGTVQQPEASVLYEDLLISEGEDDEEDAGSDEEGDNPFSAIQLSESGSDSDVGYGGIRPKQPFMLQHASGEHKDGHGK

`O=C(N[C@@H](C1CC1)C(F)(F)F)c1cc(-c2cnn3cc(-c4ccc(F)cc4)cnc23)cs1` was tested. Which inhibition [1] did it give?
The inhibition was 47%.

And the inhibition [2]?
The inhibition was 34%.

And the fold change (FC) [3]?
Its fold change (FC) is 0.

`CC(C)[C@H](NC(=O)c1cc(-c2cnn3cc(-c4ccc(OCCN5CCCCC5)cc4)cnc23)cs1)C(F)(F)F` was tested. Which IC50 [4] did it give?
The IC50 was 1.6 nM.

And the inhibition [5]?
The inhibition was 0%.

Which inhibition [6] does the source give for `CNC(=O)c1ccccc1Oc1nc(Nc2cc(OC)c(OC)c(OC)c2)ncc1Br` here?
The inhibition was 46%.

And the fold change (FC) [7]?
The fold change (FC) was 0.03.
